Test results taken from PMC8263925 (The Journal of General Physiology, 2021).

Target: T1, Hv1 K157Q (Homo sapiens, UniProt Q96D96, K157Q)
T1 sequence (Q96D96 1-273 K157Q): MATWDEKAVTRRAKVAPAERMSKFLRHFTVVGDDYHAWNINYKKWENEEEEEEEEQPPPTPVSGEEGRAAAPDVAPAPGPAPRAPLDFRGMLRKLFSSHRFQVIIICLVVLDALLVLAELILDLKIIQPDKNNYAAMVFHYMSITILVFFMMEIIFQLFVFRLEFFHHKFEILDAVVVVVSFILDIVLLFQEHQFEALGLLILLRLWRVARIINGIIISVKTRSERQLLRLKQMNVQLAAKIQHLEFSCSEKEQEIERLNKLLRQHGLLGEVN
Test: Inside-out patch time course of inhibition, mutant channel
Assay type: cell-based
Details: 50 µM
Procedure, shortened: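 Xenopus oocytes injected with mutant-channel mRNA 1–3 d earlier, kept at 18°C in ND96. Inside-out patches at 22 ± 1°C in symmetric Mes/TEA solutions, pH 6.0. Held at −40 mV and pulsed to +120 mV at relative depolarization time 0.2 (3 s/15 s). 50 µM perfused into bath. End-pulse current leak- and rundown-corrected. Decay fitted double-exponentially (τfast, τslow, cfast, cslow); washout recovery single-exponentially (τoff).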

Cc1[nH]c(N)nc1CCC(=O)c1cc(F)cc(F)c1 [HIF, 3-(2-amino-5-methyl-1H-imidazol-4-yl)-1-(3,5-difluorophenyl)propan-1-one]
reduction of the extent of inhibition vs WT: 46%
τslow: > 200 s
